# In the library only some 1.3% were active in any assay of this set; here they are far more common.
# Diaphorase inh: counter-screen for diaphorase-based assays: diaphorase inhibitors and chemical oxidizers; inhibition, % at 20 µM; diaphorase resazurin-to-resorufin fluorescence, NADH, 16 min; bacterial (C. kluyveri) enzyme, not human; 0.69% of 190,000 active;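 active = primary screen inhibition at 20 µM above a set limit, cut at about 50% in these data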;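 note: plate controls were DMSO with full reaction for no effect and wells lacking NADH for full effect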
#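 controls = No-NADH positive control and DMSO neutral control | system = Clostridium kluyveri diaphorase enzyme | timing = reaction incubation of 16 min at room temperature | signal = resorufin fluorescence 544/590 nm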
# Diaph act CS: diaphorase activation or chemical reduction counter-screen; Diaphorase/resazurin coupled assay, resorufin fluorescence, 16 min; active compounds read high; 1 = vehicle wells, 0 = NADH-free wells; activation factor at 20 µM; 0.005% of 190,000 active; AID 1229;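 active = diaphorase activity raised at least twofold by the compound at 20 µM; inactive = activation factor below 2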
#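 System – purified diaphorase enzyme from Clostridium kluyveri · Input – enzyme 0.07 U/mL final · Also added – final NADH 0.114 mM, resazurin 0.1 mM · Measured by – fluorescence of resorufin, 544 nm excitation, 590 nm emission · Timing – 16 min enzyme reaction, ambient temperature · Measure – resorufin increase flagging diaphorase activators or reducers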
# HKDC1 inh: blocks human hexokinase HKDC1 activity | recombinant HKDC1, G6PDH/diaphorase resazurin coupled fluorescence | Q2TB90 | 0.16% of 340,000 active | inhibition, % at 20 µM;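 active = inhibition above about 35% when tested at 20 µM, limit read from the data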;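 note: plate controls were DMSO wells with enzyme for no effect and DMSO wells lacking enzyme for full effect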
# Target sequence (Q2TB90 whole entry, looked up): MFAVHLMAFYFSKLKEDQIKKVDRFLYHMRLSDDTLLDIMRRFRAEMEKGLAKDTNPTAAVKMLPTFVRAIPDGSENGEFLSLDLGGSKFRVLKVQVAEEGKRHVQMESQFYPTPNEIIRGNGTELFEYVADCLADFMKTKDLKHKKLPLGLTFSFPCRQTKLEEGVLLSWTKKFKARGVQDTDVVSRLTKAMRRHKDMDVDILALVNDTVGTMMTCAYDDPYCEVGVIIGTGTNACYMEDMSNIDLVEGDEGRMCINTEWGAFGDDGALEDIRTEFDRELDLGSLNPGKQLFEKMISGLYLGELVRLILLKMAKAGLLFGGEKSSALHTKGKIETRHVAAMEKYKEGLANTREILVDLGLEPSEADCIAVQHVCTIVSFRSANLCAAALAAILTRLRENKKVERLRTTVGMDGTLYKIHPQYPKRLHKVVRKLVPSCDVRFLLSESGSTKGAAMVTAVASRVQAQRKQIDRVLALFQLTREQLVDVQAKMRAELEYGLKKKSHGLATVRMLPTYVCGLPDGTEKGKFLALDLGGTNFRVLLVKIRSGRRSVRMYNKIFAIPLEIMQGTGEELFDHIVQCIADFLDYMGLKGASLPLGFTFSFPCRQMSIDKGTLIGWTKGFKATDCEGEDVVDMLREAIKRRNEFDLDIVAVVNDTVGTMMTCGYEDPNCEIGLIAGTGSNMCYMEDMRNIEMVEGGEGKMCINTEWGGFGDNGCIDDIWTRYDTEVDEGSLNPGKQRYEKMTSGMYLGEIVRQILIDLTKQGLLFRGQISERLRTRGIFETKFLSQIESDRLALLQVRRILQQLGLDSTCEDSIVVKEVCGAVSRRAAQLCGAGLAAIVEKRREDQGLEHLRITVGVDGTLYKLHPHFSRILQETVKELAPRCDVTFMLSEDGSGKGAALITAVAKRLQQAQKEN
#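 Material – in-house recombinant HK5 (HKDC1) enzyme · Quantity – HKDC1 at 5 µg/mL · Buffer or medium – pH 8.0 Tris buffer with 10 mM MgCl2 · Reagent – glucose with 1 mM ATP · Dosing – single 20 µM dose · Times – reaction time 90 min, room temperature, protected from light · Technique – resorufin fluorescence at 613 nm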
# PfG6PD inh: PfG6PD (Plasmodium falciparum) enzyme inhibition | PfGluPho enzyme, NADPH resazurin-diaphorase fluorescence | 0.78% of 350,000 active | AID 504690 | inhibition, % at 20 µM;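 active = inhibition reaching at least a set limit at 20 µM in the primary screen, cut at about 59% in these data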;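 note: 0% = DMSO wells with substrate and 100% = DMSO wells lacking glucose-6-phosphate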
# Tb hexokinase: T. brucei hexokinase 1 inhibition; recombinant TbHK1, G6PDH-coupled NADH A340; inhibition, % at 10 µM; 0.11% of 220,000 active; AID 1430;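 active = inhibition of 50% or more in the single-dose primary screen; inactive = inhibition below 50%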
# G6PDH counter: L. mesenteroides G6PDH inhibition counter-screen; Purified L. mesenteroides G6PDH, diaphorase/resazurin coupled fluorescence, 45 min; inhibition, % at 5 µM; 0.12% of 200,000 active; AID 1020; in the data active = inhibition above about 50%
# PfG6PD confirm: PfG6PD inhibition, single-dose confirmed; AID 504753; shares compounds with PfG6PD inh; 34% of 2,400 active; inhibition, % at 20 µM; recombinant PfGluPho, NADPH-diaphorase-resazurin fluorescence;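 active = inhibition of at least 50% at 20 µM in any single replicate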;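 note: 0% = DMSO with substrate and 100% = DMSO lacking glucose-6-phosphate substrate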
# Diaph ctr 10uM: inhibits diaphorase or oxidizes, flagging false PfG6PD hits. shares compounds with PfG6PD inh. diaphorase-coupled resazurin reduction, fluorescence, NADPH 10 uM. inhibition, % at 20 µM. 39% of 820 active. AID 504862;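 active = average inhibition reaching 50% or more with the compound at 20 µM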;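 note: resorufin red fluorescence formed as diaphorase reduces resazurin using NADPH; 0% = DMSO with enzyme and 100% = DMSO without enzyme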
# Diaphorase 30uM: inhibits diaphorase or oxidizes, flagging false PfG6PD hits. shares compounds with PfG6PD inh. Diaphorase/resazurin coupled assay, resorufin fluorescence, 30 uM NADPH. inhibition, % at 20 µM. 29% of 820 active. AID 504863;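 active = inhibition averaging 50% or more, tested at 20 µM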;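 note: 0% = DMSO with enzyme and 100% = DMSO wells lacking diaphorase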
# * = called active by the depositor; . = not tested or not shown.
SMILES,Diaphorase inh,Diaph act CS,HKDC1 inh,PfG6PD inh,Tb hexokinase,G6PDH counter,PfG6PD confirm,others
c1cc(Nc2cccc3nccnc23)c2nccnc2c1,24.3,0.8,3.1,13.0,-9.6,17.4,.,
Cc1ccc(/C=C/C(=O)N2CCc3ccccc32)o1,21.3,0.8,1.8,85.0*,-27.8,-0.4,10.0,
COc1ccc(CNCCCn2cnc(C(=O)Nc3ccc(C)c(C)c3)n2)cc1,.,.,-6.0,6.6,.,.,.,
COc1ccccc1/C=C/C=N/n1c(-c2ccc(C)cc2)n[nH]c1=S,27.8,0.7,-11.1,6.9,-16.4,-3.9,.,
CC(=O)NCc1cc(-c2nn(C)c(=O)c3ccccc23)ccc1C,10.7,0.9,2.7,-1.5,-3.8,-1.8,.,
COc1cc(C(=O)NNC(=O)c2nn(C)c(=O)c3ccccc23)cc(OC)c1OC,.,.,-7.8,-3.5,.,.,.,
COc1cccc(/C=N/NC(=S)Nc2cccc(S(=O)(=O)N(C)C)c2)c1,.,.,-7.1,66.7*,5.5,.,0.7,
COc1ccccc1/C=C/C=N/n1c(-c2ccccn2)n[nH]c1=S,.,.,-3.8,15.0,-49.3,.,.,
Cc1ccc(-n2c(N)c(C(N)=O)sc2=S)cc1,0.3,1,-8.3,69.1*,-19.7,5.6,31.3,
CC(=NNC(=S)Nc1ccccc1)c1ccccn1,.,.,.,32.3,.,.,.,
COc1ccc(NC(=O)Nc2cccc([N+](=O)[O-])c2)cc1Cl,3.7,1,-7.7,61.0*,2.6,-29.3,9.6,
COCCn1c2nc(=O)n(-c3ccccc3)c(=O)c-2nc2ccccc21,.,.,.,59.2*,.,.,38.1,
COc1ccccc1NC(C)C(=O)N/N=C/c1ccccc1OCc1cccc(Br)c1 (stereo not given),22.0,0.8,-5.6,19.5,-9.6,-0.5,.,
CSC(=S)NN=C(C)c1cccc(C)n1,.,.,-37.3,95.3*,.,.,30.4,
Cc1ccc(-c2cc(-c3ccc(Cl)cc3)c(C#N)c(N)n2)o1,5.7,0.9,18.5,96.1*,3.2,8.5,0.8,
Fc1ccc(-c2nc3ccc(Br)cn3c2Cc2ccccc2)cc1,.,.,.,66.9*,.,.,-12.1,
COc1ccc2oc(C)c(C(=O)c3ccc([N+](=O)[O-])cc3)c2c1,18.0,0.8,15.0,67.1*,-6.3,-3.8,15.0,
CCOC(=O)c1sc2nc(-c3ccco3)c3c(c2c1N)CC(C)(C)OC3,13.3,0.9,8.1,64.5*,.,5.0,9.9,
Cc1ccc(NC(=S)N(CCN(C)C)Cc2cccs2)c(C)c1,11.3,0.9,-1.1,60.9*,7.4,3.6,41.9,
Brc1ccc(C2C3=C(Nc4ncnn42)c2ccccc2OC3c2ccncc2)cc1 (stereo not given),15.7,0.8,10.3,83.0*,-9.4,5.5,53.7*,Diaph ctr 10uM=51.6*;Diaphorase 30uM=57.4*
O=[N+]([O-])c1cccnc1N1CCN(c2ccc(F)cc2)CC1,20.7,0.8,-3.4,-5.1,-1.5,3.9,.,
CCOC(=O)c1c(CSc2ccccc2)n(C)c2cc(Br)c(OCC(O)CNC(CO)(CO)CO)cc12 (stereo not given),-0.4,1,8.6,61.3*,-4.2,-2.1,10.8,
COc1cc(OC)c(C(=O)CCCN2CCCC2)c(OC)c1,8.4,0.9,-5.7,-9.6,-2.6,-3.1,.,
COc1ccc(N(C(=O)c2ccco2)C(C(=O)NC2CCCC2)c2cc(OC)c(OC)c(OC)c2)cc1 (stereo not given),.,.,-2.9,-13.6,.,.,.,
O=C(N/N=C/c1cccc2ccccc12)c1ccccc1Cl,.,.,1.3,82.6*,.,.,46.1,
O=S(=O)(NCc1csc(-c2cccnc2)n1)c1ccc(Cl)s1,5.0,0.9,-2.0,48.2,-3.2,-15.5,.,
O=C(COC(=O)Cn1cnc2ccccc2c1=O)Nc1ccc(Cl)cc1,14.6,0.9,-1.1,12.5,-2.6,-19.6,.,
CN(C)S(=O)(=O)c1ccc2[nH]cc(/C=C/c3nc4ccccc4c(=O)n3-c3ccccc3)c2c1,19.9,0.8,-3.7,4.6,-6.0,12.7,.,
